Experimental data pooled from the literature.
Compare with care: the assays were run in different laboratories.

COc1cc(/C=N/n2c(C)nc3ccc(C)cc3c2=O)ccc1OCc1ccccc1 — viability (LoVo; cell growth or viability; LDH; 200 µg/mL; 24 h): 76.5%
CC[C@@H]1C=CC(=O)O[C@@H]1C[C@@H](O)[C@H](C)[C@H](O)[C@@H](C)Cc1ccc(F)cc1 — GI50 (A2780; cell growth or viability; MTT; 48 h): 0.0297 µM
Cc1nc2ccc(Br)cc2c(=O)n1/N=C/c1ccc(C(=O)O)cc1 — viability (LoVo; cell growth or viability; LDH; 200 µg/mL; 24 h): 61.9%
CC(C)c1cc(C(=O)N2Cc3ccccc3C2)c(O)c2c1C(=NO)CC2 — IC50 (UMUC3; cell growth or viability; ATP luminescence; 72 h): 51.6 µM
CC(C)(O)[C@H]1CC[C@H](Nc2ccc3ncc(-c4cccc(C(F)(F)F)c4)n3n2)CC1 — EC50 (UMUC3; colony formation): 2.2 µM
Cc1c(NC(=O)c2ccc(C(C)(C)C)cc2)cccc1-c1cn(C)c(=O)c(Nc2ccc(C(=O)N3CCOCC3)cc2)n1 — GI50 (U2932; cell growth or viability; 48 h): > 10 µM
Cc1ccc2c(c1)C(=NNc1nnc(Cc3ccccc3)c3ccccc13)C(=O)N2 — inhibition (HT-29; cell growth or viability; 30 µM): 89.1%
COc1ccc(-c2ccc(-c3ccc(C(=N)N)nc3)s2)cc1Cl — GI50 (TK-10; cell growth or viability): 1.9 µM
COc1ccc(-c2nc(NN=C3C(=O)Nc4ccc(Cl)cc43)c3ccccc3n2)cc1OC — inhibition (HT-29; cell growth or viability; 30 µM): 5.3%
CCC1=C[C@@H]2CN(C1)Cc1c([nH]c3ccccc13)[C@@](C(=O)OC)(c1cc3c(cc1OC)N(C)[C@H]1[C@@](O)(C(=O)OC)[C@H](OC(C)=O)[C@]4(CC)C=CCN5CC[C@]31[C@@H]54)C2 — IC80 (LLC-PK1; cell growth or viability; 72 h): 0.011 µM
C=CC(=O)Nc1cccc(Nc2nc(Nc3ccc(OCCOC)cc3)ncc2F)c1 — GI50 (U2932; cell growth or viability; 48 h): 4.3 µM
COc1ccc(-c2nc(NN=C3C(=O)Nc4ccc(Br)cc43)c3ccccc3n2)cc1OC — inhibition (HT-29; cell growth or viability; 10 µM): 70.8%
Cc1cc(C)n(C(=S)[S][Au][PH](CCCCCC[PH]([Au][S]C(=S)n2nc(C)cc2C)(c2ccccc2)c2ccccc2)(c2ccccc2)c2ccccc2)n1 — GI50 (TK-10; cell growth or viability): 1.21 µM
COc1cc(-c2ccc(-c3ccc(C(=N)N)nc3)s2)cc(OC)c1OC — GI50 (TK-10; cell growth or viability): 3.19 µM
CC(C)c1cc(C(=O)N2Cc3ccccc3C2)c(O)c2c1C=CC2 — IC50 (UMUC3; cell growth or viability; ATP luminescence; 72 h): 59.4 µM
COc1cc([C@@H]2c3cc4c(cc3[C@@H](O[C@@H]3O[C@@H]5CO[C@@H](C)O[C@H]5[C@H](O)[C@H]3O)[C@H]3COC(=O)[C@H]23)OCO4)cc(OC)c1O — IC50 (Caco-2; cell growth or viability; MTS; 48 h): 15.3 µM
CC(C)C[C@H](NC(=O)[C@H](Cc1ccccc1)NC(=O)c1cnccn1)B(O)O — IC50 (NCI-H1581; cell growth or viability; ATP luminescence): 0.016 µM
COc1cc(/C=N/n2c(C)nc3ccc(Br)cc3c2=O)ccc1OCc1ccc(Cl)cc1 — viability (LoVo; cell growth or viability; LDH; 200 µg/mL; 24 h): 80%
